From ChEMBL document CHEMBL1123247, “Nucleoside conjugates. 7. Synthesis and antitumor activity of 1-beta-D-arabinofuranosylcytosine conjugates of ether lipids” (J Med Chem, 1986)
Where “and” joins values, the source holds several entries; their conditions need not be identical. Identical values can stand only once.

How the values were obtained:
L1210 [1] = experiment: Antitumor activity was determined against the ip implanted L1210 leukemia in mice by percent median survival rate (treated/control) at 32 and 66 mg/kg (treatment of 1-5qd schedule) dosage; Range is 11.0/8.0; format: functional, Mus musculus; conditions: route intraperitoneal
Summary of the method: (§1)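 DBA/2J mice, 23-28 g, in groups of 6, were inoculated ip with 1×10^6 L1210 cells on day 0. Dosing was ip starting 24 h later on the stated daily schedules. Conjugates were given as sonicated solutions and reference prodrugs as suspensions in 0.9% NaCl with 0.5% Tween-80. Mice were observed daily until death or 45 days. Median survival T/C was calculated from survivors per NCI protocols.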

L1210 [2] = experiment: Antitumor activity was determined against the ip implanted L1210 leukemia in mice by range in survival days at 128 and 262 mg/kg (treatment of 1qd schedule) dosage; Range is 7-8; format: functional, Mus musculus; conditions: route intraperitoneal; summary of the method: as §1
L1210 [3] = experiment: Antitumor activity was determined against the ip implanted L1210 leukemia in mice by range in survival days at 32 and 66 mg/kg (treatment of 1-5qd schedule) dosage; Range is 10-12; format: functional, Mus musculus; conditions: route intraperitoneal; summary of the method: as §1
L1210 [4] = experiment: Antitumor activity against the ip implanted L1210 leukemia in mice expressed as optimal dose (1-5qd treatment schedule) required to produce greatest increase in life span was determined; format: functional, Mus musculus
Summary of the method: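 DBA/2J mice, groups of 6 (23-28 g), were inoculated ip with 1 × 10^6 L1210 cells on day 0. Dosing was ip from 24 h, in 0.9% NaCl with 0.5% Tween-80 (sonicated solution or suspension). Mice were observed daily until death or day 45. Median survival T/C followed NCI protocols, and ILS = (T/C − 1) × 100. Active range means doses giving ILS ≥25%; optimal dose means greatest ILS.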

L1210 [5] = experiment: Antitumor activity was determined against the ip implanted L1210 leukemia in mice by change in […] at 128 and 262 mg/kg (treatment of 1qd schedule) dosage; format: functional, Mus musculus; conditions: route intraperitoneal
Summary of the method: (§2)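 DBA/2J mice, 6 per group (wt 23-28 g), inoculated ip with 1×10^6 L1210 cells on day 0. Treatment was given ip in 0.9% NaCl with 0.5% Tween-80, starting 24 h later. Weight change was taken on day 8. Mice were observed daily until death or 45 days. Median survival T/C and %ILS = (T/C − 1) × 100 came from survivors per NCI protocols, and 45-day survivors were counted.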

L1210 [6] = experiment: Antitumor activity was determined against the ip implanted L1210 leukemia in mice by change in […] at 32 and 66 mg/kg (treatment of 1-5qd schedule) dosage; format: functional, Mus musculus; conditions: route intraperitoneal; summary of the method: as §2
L1210 [7] = experiment: Antitumor activity was determined against the ip implanted L1210 leukemia in mice by 45-day survivors in mice at 128 and 262 mg/kg (treatment of 1qd schedule) dosage; format: functional, Mus musculus; conditions: route intraperitoneal
Summary of the method: (§3)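 DBA/2J mice in groups of 6 (wt 23-28 g) were inoculated ip with 1×10^6 L1210 cells on day 0. Dosing was ip from 24 h, in 0.9% NaCl with 0.5% Tween-80 (conjugates sonicated), across a range of doses. Mice were observed daily until death or 45 days. Median T/C was computed from survivors per NCI protocols, and ILS = (T/C − 1)×100.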

L1210 [8] = experiment: Antitumor activity was determined against the ip implanted L1210 leukemia in mice by 45-day survivors in mice at 32 and 66 mg/kg (treatment of 1-5qd schedule) dosage; format: functional, Mus musculus; conditions: route intraperitoneal; summary of the method: as §3
L1210 [9] = experiment: Antitumor activity was determined against the ip implanted L1210 leukemia in mice by percent increase in life span at 32 and 66 mg/kg (treatment of 1-5qd schedule) dosage; format: functional, Mus musculus; conditions: route intraperitoneal; summary of the method: as §3
L1210 [10] = experiment: Antitumor activity was determined against the ip implanted L1210 leukemia in mice by percent increase in life span at 128 and 262 mg/kg (treatment of 1qd schedule) dosage; format: functional, Mus musculus; conditions: route intraperitoneal; summary of the method: as §3
L1210 [11] = experiment: Antitumor activity was determined against the ip implanted L1210 leukemia in mice by median survival time at 128 and 262 mg/kg (treatment of 1qd schedule) dosage; 8.0/8.0; conditions: route intraperitoneal
L1210 [12] = experiment: Antitumor activity was determined against the ip implanted L1210 leukemia in mice by range in survival days at 131 and 258 mg/kg (treatment of 1qd schedule) dosage; Range is 8-9; format: functional, Mus musculus; conditions: route intraperitoneal; summary of the method: as §1
L1210 [13] = experiment: Antitumor activity was determined against the ip implanted L1210 leukemia in mice by range in survival days at 26 and 51 mg/kg (treatment of 1-5qd schedule) dosage; Range is 11-12; format: functional, Mus musculus; conditions: route intraperitoneal; summary of the method: as §1
L1210 [14] = experiment: Antitumor activity was determined against the ip implanted L1210 leukemia in mice by change in […] at 131 and 258 mg/kg (treatment of 1qd schedule) dosage; format: functional, Mus musculus; conditions: route intraperitoneal; summary of the method: as §2
L1210 [15] = experiment: Antitumor activity was determined against the ip implanted L1210 leukemia in mice by change in […] at 26 and 51 mg/kg (treatment of 1-5qd schedule) dosage; format: functional, Mus musculus; conditions: route intraperitoneal; summary of the method: as §2
L1210 [16] = experiment: Antitumor activity was determined against the ip implanted L1210 leukemia in mice by 45-day survivors in mice at 131 and 258 mg/kg (treatment of 1qd schedule) dosage; format: functional, Mus musculus; conditions: route intraperitoneal; summary of the method: as §3
L1210 [17] = experiment: Antitumor activity was determined against the ip implanted L1210 leukemia in mice by 45-day survivors in mice at 26 and 51 mg/kg (treatment of 1-5qd schedule) dosage; format: functional, Mus musculus; conditions: route intraperitoneal; summary of the method: as §3
L1210 [18] = experiment: Antitumor activity was determined against the ip implanted L1210 leukemia in mice by percent increase in life span at 131 and 258 mg/kg (treatment of 1qd schedule) dosage; format: functional, Mus musculus; conditions: route intraperitoneal; summary of the method: as §3
L1210 [19] = experiment: Antitumor activity was determined against the ip implanted L1210 leukemia in mice by percent increase in life span at 26 and 51 mg/kg (treatment of 1-5qd schedule) dosage; format: functional, Mus musculus; conditions: route intraperitoneal; summary of the method: as §3
L1210 [20] = experiment: Antitumor activity was determined against the ip implanted L1210 leukemia in mice by median survival time at 131 adn 258 mg/kg (treatment of 1qd schedule) dosage; 8.0/8.0; conditions: route intraperitoneal
L1210 [21] = experiment: Antitumor activity was determined against the ip implanted L1210 leukemia in mice by median survival time at 26 and 51 mg/kg (treatment of 1-5qd schedule) dosage; 11.0/8.0; conditions: route intraperitoneal

For `CCCCCCCCCCCCCCCCCCOCC(COP(=O)(O)O)OC(=O)CCCCCCCCCCCCCCC.Nc1ccn([C@@H]2O[C@H](COP(=O)(O)O)[C@@H](O)[C@@H]2O)c(=O)n1` (racemic), the median survival time (L1210 [1]) was 11 days, the Range (L1210 [2]) was 7 and the Range (L1210 [3]) was 10. The Optimal dose (L1210 [4]) was 32 mg and 66 mg, the Weight change (L1210 [5]) was 3.2 g mouse-1 and the Weight change (L1210 [6]) was 3.5 g mouse-1. It also gave a Survivors (L1210 [7]) of 0, a Survivors (L1210 [8]) of 0 and an ILS (L1210 [9]) of 38. For the same compound, the ILS (L1210 [10]) was 0 and the median survival time (L1210 [11]) was 8 days.

In the case of `CCCCCCCCCCCCCCCCOCC(COP(=O)(O)O)OC(=O)CCCCCCCCCCCCCCC.Nc1ccn([C@@H]2O[C@H](COP(=O)(O)O)[C@@H](O)[C@@H]2O)c(=O)n1` (racemic), the Range (L1210 [12]) is reported as 8, the Range (L1210 [13]) is reported as 11 and the Optimal dose (L1210 [4]) is reported as 26 mg and 51 mg. For the same compound, the Weight change (L1210 [14]) was -0.8 g mouse-1, the Weight change (L1210 [15]) was 1.1 g mouse-1 and the Survivors (L1210 [16]) was 0. The Survivors (L1210 [17]) was 0, the ILS (L1210 [18]) was 0 and the ILS (L1210 [19]) was 38. It also gave a median survival time (L1210 [20]) of 8 days and a median survival time (L1210 [21]) of 11 days.
